ChEMBL document CHEMBL3352593, “Tumor xenograft uptake of a pyrrole-imidazole (Py-Im) polyamide varies as a function of cell line grafted” (J Med Chem, 2014)

Tests used:
Tumour [1] = assay: Drug level in tumor of human LNCAP cells xenografted NSG mouse at 20 nmol, ip after 24 hrs by liquid scintillation counting method; assay type: ADME, organism-based, Neoplasm; conditions: in vivo
Procedure, shortened: (§1)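 Male NSG mice obtained at 8 weeks of age. Tumours engrafted subcutaneously with 2.5 M cells (viability ≥95% by trypan blue) in medium or 1:1 Matrigel; naive animals had no graft. Mice received 20 nmol C-14 polyamide per animal intraperitoneally. Tissues harvested 24 h later, solubilized, decolorized, and counted by liquid scintillation. Values are quench-corrected and normalized to organ weight; each tissue was analysed individually.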

Liver [2] = assay: Drug level in liver of human LNCAP cells xenografted NSG mouse at 20 nmol, ip after 24 hrs by liquid scintillation counting method; assay type: ADME, organism-based; conditions: in vivo; procedure, shortened: as §1
Tumour [3] = assay: Drug level in tumor of human A549 cells xenografted NSG mouse at 20 nmol, ip after 24 hrs by liquid scintillation counting method; assay type: ADME, organism-based, Neoplasm; conditions: in vivo; procedure, shortened: as §1
Kidney [4] = assay: Drug level in kidney of human A549 cells xenografted NSG mouse at 20 nmol, ip after 24 hrs by liquid scintillation counting method; assay type: ADME, organism-based; conditions: in vivo; procedure, shortened: as §1
Lung [5] = assay: Drug level in lung of human A549 cells xenografted NSG mouse at 20 nmol, ip after 24 hrs by liquid scintillation counting method; assay type: ADME, organism-based; conditions: in vivo; procedure, shortened: as §1
Tumour [6] = assay: Drug level in tumor of human U251 cells xenografted NSG mouse at 20 nmol, ip after 24 hrs by liquid scintillation counting method; assay type: ADME, organism-based, Neoplasm, U-251; conditions: in vivo; procedure, shortened: as §1
Kidney [7] = assay: Drug level in kidney of naive NSG mouse at 20 nmol, ip after 24 hrs by liquid scintillation counting method; assay type: ADME, organism-based; conditions: in vivo; procedure, shortened: as §1
Kidney [8] = assay: Drug level in kidney of human A549 cells and human LNCAP cells xenografted NSG mouse at 20 nmol, ip after 24 hrs by liquid scintillation counting method; assay type: ADME, organism-based; conditions: in vivo; procedure, shortened: as §1
Lung [9] = assay: Drug level in lung of human LNCAP cells xenografted NSG mouse at 20 nmol, ip after 24 hrs by liquid scintillation counting method; assay type: ADME, organism-based; conditions: in vivo; procedure, shortened: as §1
Lung [10] = assay: Drug level in lung of human U251 cells xenografted NSG mouse at 20 nmol, ip after 24 hrs by liquid scintillation counting method; assay type: ADME, organism-based, U-251; conditions: in vivo; procedure, shortened: as §1
Liver [11] = assay: Drug level in liver of human U251 cells xenografted NSG mouse at 20 nmol, ip after 24 hrs by liquid scintillation counting method; assay type: ADME, organism-based, U-251; conditions: in vivo; procedure, shortened: as §1
Liver [12] = assay: Drug level in liver of human A549 cells xenografted NSG mouse at 20 nmol, ip after 24 hrs by liquid scintillation counting method; assay type: ADME, organism-based; conditions: in vivo; procedure, shortened: as §1
Liver [13] = assay: Drug level in liver of human A549 cells and human LNCAP cells xenografted NSG mouse at 20 nmol, ip after 24 hrs by liquid scintillation counting method; assay type: ADME, organism-based; conditions: in vivo; procedure, shortened: as §1
Tumour [14] = assay: Drug level in tumor of matrigel-negative human A549 cells xenografted NSG mouse at 20 nmol, ip measured 3 to 4 weeks past engraftment by liquid scintillation counting method; assay type: ADME, organism-based, Neoplasm; conditions: in vivo; procedure, shortened: as §1
Tumour [15] = assay: Drug level in tumor of matrigel-positive human A549 cells xenografted NSG mouse at 20 nmol, ip measured 3 to 4 weeks past engraftment by liquid scintillation counting method; assay type: ADME, organism-based, Neoplasm; conditions: in vivo; procedure, shortened: as §1
Tumour [16] = assay: Drug level in tumor of matrigel-negative human A549 cells xenografted NSG mouse at 20 nmol, ip measured 5 weeks past engraftment by liquid scintillation counting method; assay type: ADME, organism-based, Neoplasm; conditions: in vivo, 840 h; procedure, shortened: as §1
Tumour [17] = assay: Drug level in tumor of matrigel-positive human A549 cells xenografted NSG mouse at 20 nmol, ip measured 5 weeks past engraftment by liquid scintillation counting method; assay type: ADME, organism-based, Neoplasm; conditions: in vivo, 840 h; procedure, shortened: as §1
Kidney [18] = assay: Drug level in balb/c mouse kidney at 15 nmol, ip after 24 hrs by liquid scintillation counting method; assay type: ADME, organism-based; conditions: in vivo
Procedure, shortened: (§2)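 Male balb/c mice given C-14-labelled polyamide (quantitated by scintillation counting before dosing) as a single 15 nmol intraperitoneal dose per animal. Organs collected 24 h later and solubilized at +65 °C for at least 12 h, then decolorized with H2O2. C-14 counted by liquid scintillation, quench-corrected and normalized to organ weight. N = 5, mean with standard deviation.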

Liver [19] = assay: Drug level in balb/c mouse liver at 15 nmol, ip after 24 hrs by liquid scintillation counting method; assay type: ADME, organism-based; conditions: in vivo; procedure, shortened: as §2
Bone marrow = assay: Drug level in balb/c mouse bone marrow at 15 nmol, ip after 24 hrs by liquid scintillation counting method; assay type: ADME, organism-based; conditions: in vivo; procedure, shortened: as §2
Spleen = assay: Drug level in balb/c mouse spleen at 15 nmol, ip after 24 hrs by liquid scintillation counting method; assay type: ADME, organism-based; conditions: in vivo; procedure, shortened: as §2
Pancreas = assay: Drug level in balb/c mouse pancreas at 15 nmol, ip after 24 hrs by liquid scintillation counting method; assay type: ADME, organism-based; conditions: in vivo; procedure, shortened: as §2
Brain = assay: Drug level in balb/c mouse brain at 15 nmol, ip after 24 hrs by liquid scintillation counting method; assay type: ADME, organism-based; conditions: in vivo; procedure, shortened: as §2
Liver [20] = assay: Drug level in liver of matrigel-negative human A549 cells xenografted NSG mouse at 20 nmol, ip measured 5 weeks past engraftment by liquid scintillation counting method; assay type: ADME, organism-based; conditions: in vivo, 840 h, in the assay text read “matrigel-positive” for “matrigel-negative”; procedure, shortened: as §1
Liver [21] = assay: Drug level in liver of matrigel-positive human A549 cells xenografted NSG mouse at 20 nmol, ip measured 5 weeks past engraftment by liquid scintillation counting method; assay type: ADME, organism-based; conditions: in vivo, 840 h, in the assay text read “matrigel-negative” for “matrigel-positive”; procedure, shortened: as §1

CC(=O)N[C@H](CCNC(=O)c1cc(NC(=O)c2cc(NC(=O)c3cc(NC(=O)c4nccn4C)cn3C)cn2C)cn1C)C(=O)Nc1cnc(C(=O)Nc2cc(C(=O)Nc3cc(C(=O)Nc4cc(C(=O)NCCCN(C)CCCN[14C](=O)c5cccc([14C](=O)O)c5)n(C)c4)n(C)c3)n(C)c2)n1C
Drug uptake (Tumour [1]): 1.5 mg/kg
Drug uptake (Liver [2]): 1.04 mg/kg
Drug uptake (Tumour [3]): 0.23 mg/kg
Drug uptake (Kidney [4]): 0.27 mg/kg
Drug uptake (Lung [5]): 0.15 mg/kg
Drug uptake (Tumour [6]): 0.65 mg/kg
Drug uptake (Kidney [7]): 0.23 mg/kg
Drug uptake (Kidney [8]): 0.27 mg/kg
Drug uptake (Lung [9]): 0.12 mg/kg
Drug uptake (Lung [10]): 0.12 mg/kg
Drug uptake (Liver [11]): 0.57 mg/kg
Drug uptake (Liver [12]): 0.57 mg/kg
Drug uptake (Liver [13]): 1.04 mg/kg
Drug uptake (Tumour [14]): 0.23 mg/kg
Drug uptake (Tumour [15]): 0.23 mg/kg
Drug uptake (Tumour [16]): 0.25 mg/kg
Drug uptake (Tumour [17]): 0.59 mg/kg
Drug uptake (Kidney [18]): 0.22 mg/kg
Drug uptake (Liver [19]): 0.49 mg/kg
Drug uptake (Bone marrow): 0.24 mg/kg
Drug uptake (Spleen): 0.32 mg/kg
Drug uptake (Pancreas): 0.15 mg/kg
Drug uptake (Brain): Not Active
Drug uptake (Liver [20]): 0.65 mg/kg
Drug uptake (Liver [21]): 0.55 mg/kg
